An excerpt weighted towards active compounds, which were near 1.8% of everything screened.
FLuc stim CS = firefly luciferase counter-screen for stimulation assays; AID 1027; P08659; 200,000 tested, under 10 active; ATPlite luciferase biochemical, luminescence, 10 min; 0 = ATP-free wells, 1 = DMSO control; activation factor at 10 µM;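 active = luciferase activation factor, scaled between plate controls, of at least 2 with compound at 10 µM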
Target sequence (P08659 whole entry, looked up): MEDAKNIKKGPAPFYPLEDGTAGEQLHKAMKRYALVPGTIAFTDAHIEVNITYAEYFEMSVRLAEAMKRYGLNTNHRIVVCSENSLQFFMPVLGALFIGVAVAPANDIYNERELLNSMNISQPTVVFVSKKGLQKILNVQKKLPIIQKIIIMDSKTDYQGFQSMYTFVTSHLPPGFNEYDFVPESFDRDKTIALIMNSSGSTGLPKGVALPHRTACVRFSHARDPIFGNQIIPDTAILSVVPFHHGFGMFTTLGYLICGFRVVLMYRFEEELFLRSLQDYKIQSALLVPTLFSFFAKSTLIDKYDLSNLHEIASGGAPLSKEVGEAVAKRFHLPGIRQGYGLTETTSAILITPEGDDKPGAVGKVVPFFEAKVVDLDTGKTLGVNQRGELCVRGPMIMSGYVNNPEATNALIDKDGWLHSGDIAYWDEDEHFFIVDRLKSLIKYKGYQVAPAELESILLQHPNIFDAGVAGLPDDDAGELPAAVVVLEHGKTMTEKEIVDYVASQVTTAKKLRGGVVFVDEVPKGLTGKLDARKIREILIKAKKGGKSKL
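Assay system – cell-free luciferase reagent · Medium – PBS-based ATP solution · Dosing – test compounds dosed from 2 mM stocks in 100% DMSO · Timing – 10 min, room temperature · Technique – light output (luminescence) · Measure – luminescence gain marking luciferase activators · Controls – No-ATP low control, compound-free enzyme-plus-ATP high control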
PPC-1+TRAIL kill = compounds killing PPC-1 cancer cells with TRAIL present (potentiator screen, no TRAIL-free arm) | PPC-1 cells + TRAIL, ATPLite viability luminescence | cell killing (% activity), % at 4 µM or 5 µM | 220,000 tested, 0.41% active | AID 1443;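 active = cell killing above 50% in the first pass at 4 µM, then a duplicate retest at 5 µM averaging 50% or more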
C8 TRAIL sens = sensitizes caspase-8 expressing cells to TRAIL; NB7+C8 cells + TRAIL, ATPlite viability luminescence; inhibition (viability loss, TRAIL sensitization), % at 10 µM; AID 624354; 360,000 tested, 1% active;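 active = compounds causing at least 50% loss of cell viability in the single-dose screen, relative to plate controls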
FLuc inh counter = Photinus pyralis luciferase inhibition counter-screen. P08659. ATPLite firefly luciferase biochemical luminescence, 10 min. inhibition, % at 10 µM. 200,000 tested, 1.5% active;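 active = inhibition above about 50% when tested at 10 µM, limit read from the data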
MIN6 prolif = MIN6 beta-cell proliferation induction; AID 2380; proliferation, % at 10 µM; 330,000 tested, 0.29% active; MIN6 cells proliferation, ATPlite luminescence, 48 h; cells starved in 0.2% serum; 100% = growth in 10% serum;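 active = compounds whose signal lies at least 3.5 SD above the mean of all wells on their plate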
iPSC survival up = increases survival of single human iPS cells; 360,000 tested, 0.044% active; AID 602274; survival enhancement, % at 20 µM; hiPSC single-cell survival, ATPlite luminescence; 100% = ROCK inhibitor wells, 0% = DMSO; in the data active = survival enhancement above about 18%;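 also: cells exposed to compounds for 16 hours before the ATP read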
Numbers stand for hits; . = inactive; / = not tested or not shown.

SMILES	FLuc stim CS	PPC-1+TRAIL kill	C8 TRAIL sens	FLuc inh counter	MIN6 prolif	iPSC survival up
O=C(Cc1cccs1)Nc1cccc(-c2nc3cc4ccccc4cc3[nH]2)c1	.	.	73	75	/	.
COc1ccc(Cn2nnc3c(=O)[nH]c(C4CCN(S(=O)(=O)c5ccc(C)cc5)CC4)nc32)cc1	/	/	.	/	.	.
Cc1ccc(C(=O)Nc2ccc3ncccc3c2)cc1	/	/	90	/	.	.
CCCCCCCCCCCCCCCC[N+](C)(C)CCl	/	/	90	/	/	.
COC(=O)c1cccc(CSc2nc3ccccc3[nH]2)c1	.	.	.	60	.	.
CC(C)(C)OC(=O)CNC(=O)c1nc[nH]c1C(=O)N1CCN(C(=O)OC(C)(C)C)CC1	/	/	.	/	.	.
COc1ccc(-c2nc3ccccn3c2C=O)cc1	.	.	.	61	.	.
Cc1cc(C(=O)CSc2nnc3ccccn23)c(C)n1-c1ccccc1	.	.	53	75	.	.
O=C(NCCN1CCOCC1)c1ccccc1Cl	/	/	.	/	.	.
O=C(COC(=O)c1cc(S(=O)(=O)N2CCOCC2)ccc1F)c1ccccc1	/	/	.	/	.	.
O=C(Nc1c(Cl)cc2c(c1Cl)Cc1cc([N+](=O)[O-])ccc1-2)C(Cl)Cl	/	/	86.1	/	/	.
O=Cc1c(-c2ccc(F)cc2)nc2ccccn12	.	.	.	.	.	.
COc1cccc(NC(=O)c2ccc(OC(F)(F)F)cc2)c1	/	/	49	/	.	.
COc1ccc2nc(NC(=O)c3ccoc3C)sc2c1	.	.	.	51	.	.
O=C(Nc1ccc(C(=O)O)cc1)/C(=C\C=C\c1ccccc1)NC(=O)c1ccccc1Cl	/	/	54	/	.	.
COc1ccc(CCN2C(=O)c3cccc4c(C(=O)N5CCCCC5)ccc(c34)C2=O)cc1OC	.	.	.	.	.	.
CCCNC(=O)c1onc(CS(=O)(=O)c2cc(C)cc(C)c2)c1C(=O)NCCC	/	/	.	/	.	.
Cc1ccc(-c2nn3c(C)nnc3s2)cc1NC(=O)c1ccc(-c2ccc(Cl)cc2Cl)o1	.	.	60.1	.	.	.
COc1cc(OC)cc(-c2cc3cc4c(cc3cn2)OCO4)c1	/	/	72	/	.	.
COc1ccc(/C(N)=N/OC(=O)c2ccco2)cc1	.	.	.	68.1	.	.
COc1ccc(N=C2S/C(=C\c3ccc(N4CCOCC4)o3)C(=O)N2CCc2c[nH]c3ccccc23)cc1	.	.	.	.	.	40
CCOc1ccc(-c2cn3ccccc3n2)cc1[N+](=O)[O-]	.	.	52.2	77.7	.	.
CC(=O)c1ccccc1NC(=O)COC(=O)CCCN1C(=O)c2cccc3cccc(c23)C1=O	.	.	.	.	.	31.6
CN(C)S(=O)(=O)c1ccc(-c2cn3ccccc3n2)cc1	.	.	60.1	74.5	.	.
CCC1CCCCN1S(=O)(=O)c1ccc(NC(=O)c2nc(S(C)(=O)=O)ncc2Cl)cc1 (centres undefined)	/	/	92	/	.	.
SMILES	FLuc stim CS	PPC-1+TRAIL kill	C8 TRAIL sens	FLuc inh counter	MIN6 prolif	iPSC survival up
CCOc1ccc(CCNC(=O)COC(=O)c2[nH]c(C)c(C(C)=O)c2C)cc1OCC	/	/	.	/	/	.
O=C(CN1CCN(c2cccc(C(F)(F)F)c2)CC1)NCc1ccccc1	/	/	.	/	.	.
CN(C)CCNC(=O)COc1cccc2c1OC(C)(C)C2	.	.	.	.	.	.
COc1ccc(OC)c(S(=O)(=O)N2CCC(C(=O)NC3CC3)CC2)c1	/	/	.	/	.	.
CC(C)c1cccc(-c2ccc3c(c2)S(=O)(=O)c2cccc(C(=O)NCc4ccccc4Cl)c2C3=O)c1	/	/	67.7	/	.	.
Clc1cccc(Cl)c1/C=C/c1nc2ccccc2[nH]1	.	.	67.8	82.1	.	.
O=C(CSCc1cccc(Br)c1)N=Nc1c(O)[nH]c2ccccc12	.	.	.	.	.	.
COc1ccc(/C=C/C(=O)Nc2ccccc2C(=O)O)cc1OC	.	.	.	54	.	.
CCC(=O)N=c1sc2c(OC)ccc(OC)c2n1C	/	/	.	/	.	.
CCCc1nnc(SCC(=O)NC2CC2)n1C	/	/	.	/	.	.
CCCN1CCN(CCCNC(=O)CN2C(=O)COc3ccc(C(C)(C)C)cc32)CC1	/	/	.	/	/	.
CC(C)(C)n1cnc2cc(NC(=O)c3ccccc3)ccc21	/	/	.	/	.	.
CN=C1S/C(=C\c2cc(C)n(-c3ccccc3F)c2C)C(=O)N1C	.	.	55	82	.	.
C#Cc1ccc(NC(=O)C2(C)CCN2C(=O)C2(c3ccccc3)CCCC2)cc1 (centres undefined)	/	/	86	/	/	.
Cc1cc2cc(C=C(C#N)C#N)c(Cl)nc2cc1C	.	.	.	.	.	.
CCOC(=O)c1nn(-c2ccc(C)cc2)cc1O	.	.	.	59	.	.
Fc1ccc(N=C2NN=C(c3cc(F)ccc3F)CS2)cc1	.	.	.	.	/	.
Cc1ccc(NC(=O)c2cc3ccccc3o2)nc1	/	/	59	/	.	.
COc1ccc(-c2cc3cc4c(cc3cn2)OCO4)cc1	/	/	54	/	.	.
Cc1nc2ccccn2c1C(=O)/C=C/c1cccc([N+](=O)[O-])c1	.	.	.	.	.	.
CCc1ccc2oc(-c3cc(N=Cc4cccc(OC)c4O)ccc3O)nc2c1	.	.	/	84.1	.	/
COc1ccccc1-c1cccc([C@@H]2C[C@H]3[C@H](CON3C)CN2C)c1	/	/	.	/	/	.
CC(=O)Nc1ccc(-c2csc(N/N=C\c3ccncc3)n2)cc1	/	.	.	/	.	.
O=C(c1cc(-c2ccc(Cl)cc2Cl)on1)N1CCCC1	/	/	67	/	.	.
CC(C)C(=O)Nc1cccc(NC(=O)c2cc3ccccc3o2)c1	.	.	.	.	.	.
SMILES	FLuc stim CS	PPC-1+TRAIL kill	C8 TRAIL sens	FLuc inh counter	MIN6 prolif	iPSC survival up
Cc1nn(Cc2ccc(Cl)cc2Cl)c(C)c1NC(=O)CCl	.	.	89.5	.	.	.
O=C(Nc1ccc(OCC(=O)N2CCOCC2)cc1)c1ccccc1Cl	/	/	83	/	.	.
O=C1c2cccc3c([N+](=O)[O-])ccc(c23)C(=O)N1c1nccs1	.	.	53	.	.	.
Cc1ccc(NC(=O)c2c(C)nc3ccccn23)cc1C	.	.	.	67	.	.
Brc1ccc(OCc2cn3ccccc3n2)cc1	.	.	.	76.8	.	.
Cc1cc(C)n2ncc(/C(N)=N/OC(=O)Nc3ccccc3)c2n1	/	.	.	/	.	.
O=C(Nc1ccc2cn[nH]c2c1)c1ccccc1F	.	.	.	53	.	.
CCOCCCNCc1ccc(OC)cc1	.	.	.	.	.	.
Cc1nc(N/C(N)=N/S(=O)(=O)c2ccccc2)nc2ccccc12	/	/	.	/	.	.
NC(=S)NN=CCn1cc([N+](=O)[O-])c(=O)[nH]c1=O	/	/	.	/	/	.
C=CCN=c1scc(-c2ccc(F)cc2)n1/N=C/c1ccccn1	.	.	.	.	.	.
COc1cc(NCCCCC(C)N)c2nccc(C)c2c1 (centres undefined)	/	/	54	/	/	.
COc1ccc(N2C(N)=NC(N)=NC2(C)C)cc1	.	.	82	.	/	.

Assay outcomes (PubChem)
